Data published in ChEMBL document CHEMBL3621182, “Adenosine analogs as inhibitors of tyrosyl-tRNA synthetase: Design, synthesis and antibacterial evaluation” (Bioorg Med Chem, 2015).
Values after ≈ are worked out from the molar mass of the structure shown.

Columns and labels:
Escherichia coli = test: Antimicrobial activity against Escherichia coli ATCC 8739 by MTT assay; type: functional
How it was run: (§1)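 Broth microdilution in LB medium with MTT read-out. Compound stock 1000 µg/ml in DMSO, diluted serially with sterile medium (50% v/v DMSO in PBS). Inoculum about 10^5 cfu/mL, incubated at 37°C. Then 3 mg/mL MTT in PBS added, 4-5 h at room temperature. Dye extracted with 10% SDS containing 5% isopropanol and HCl for 8-10 h. Absorbance at 570 nm gives MIC50.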

Pseudomonas aeruginosa = test: Antimicrobial activity against Pseudomonas aeruginosa ATCC 9027 by MTT assay; type: functional; how it was run: as §1
Staphylococcus aureus = test: Antimicrobial activity against Staphylococcus aureus ATCC 6538 by MTT assay; type: functional; how it was run: as §1
[1] = Inhibition of Staphylococcus aureus tyrosyl-tRNA synthetase expressed in Escherichia coli assessed as reduction in tRNA aminoacylation pre-incubated for 10 mins before addition of Escherichia coli MRE600 tRNA and L-tyrosine
How it was run: (§2)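 Tritiated tyrosine aminoacylation at 37°C. Mix (final): 100 mM Tris/Cl pH 7.9, 50 mM KCl, 16 mM MgCl2, 5 mM ATP, 3 mM DTT, 4 mg/ml E. coli MRE600 tRNA, 10 µM L-tyrosine including 0.3 µM L-[ring-3,5-3H]tyrosine. TyrRS (0.2 nM) preincubated 10 min at room temperature with a range of inhibitor concentrations. TCA precipitation onto filters, scintillation counting. Linear rates, under 50% tRNA acylation; IC50 at half activity.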

[2] = Inhibition of Staphylococcus aureus tyrosyl-tRNA synthetase; how it was run: as §2

MIC50 (Escherichia coli) [µg/mL]	MIC50 (Pseudomonas aeruginosa) [µg/mL]	MIC50 (Staphylococcus aureus) [µg/mL]	IC50 [1] [µM]	IC50 [2] [µM]	Compound
33.7 (≈ 90.7 µM)	21.9 (≈ 59 µM)	67.4 (≈ 181 µM)	39	–	Nc1ncnc2c1ncn2[C@@H]1O[C@H](COC(=O)c2ccccc2)[C@@H](O)[C@H]1O
–	–	–	–	< 0.001	N[C@@H](Cc1ccc(O)cc1)C(=O)N[C@H](C(=O)O)[C@H]1[C@H](O)[C@]2(O)CO[C@@H]([C@@H]2O)N1O
77.6 (≈ 251 µM)	58.2 (≈ 188 µM)	> 100	–	–	CC(=O)OC[C@H]1O[C@@H](n2cnc3c(N)ncnc32)[C@H](O)[C@@H]1O
> 100	> 100	> 100	77	–	CCCCCC(=O)OC[C@H]1O[C@@H](n2cnc3c(N)ncnc32)[C@H](O)[C@@H]1O
40.6 (≈ 80.5 µM)	18.8 (≈ 37.3 µM)	38.3 (≈ 75.9 µM)	3.7	–	CC1(C)O[C@@H]2[C@H](O1)[C@@H](COC(=O)Cc1cccc(Br)c1)O[C@H]2n1cnc2c(N)ncnc21
27.8 (≈ 60.4 µM)	22 (≈ 47.8 µM)	44.9 (≈ 97.6 µM)	6.3	–	CC1(C)O[C@@H]2[C@H](O1)[C@@H](COC(=O)Cc1cccc(Cl)c1)O[C@H]2n1cnc2c(N)ncnc21
76.2 (≈ 172 µM)	24.8 (≈ 55.9 µM)	> 100	7.1	–	CC1(C)O[C@@H]2[C@H](O1)[C@@H](COC(=O)Cc1ccc(F)cc1)O[C@H]2n1cnc2c(N)ncnc21
18.9 (≈ 42.8 µM)	25.9 (≈ 58.7 µM)	> 100	9.6	–	CC1(C)O[C@@H]2[C@H](O1)[C@@H](COC(=O)Cc1cccc(O)c1)O[C@H]2n1cnc2c(N)ncnc21
27 (≈ 61.4 µM)	14.1 (≈ 32.1 µM)	> 100	17	–	Cc1ccc(CC(=O)OC[C@H]2O[C@@H](n3cnc4c(N)ncnc43)[C@@H]3OC(C)(C)O[C@@H]32)cc1
25.7 (≈ 58 µM)	25.5 (≈ 57.5 µM)	> 100	44	–	CC1(C)O[C@@H]2[C@H](O1)[C@@H](COC(=O)Cc1ccccc1F)O[C@H]2n1cnc2c(N)ncnc21
20.2 (≈ 48.1 µM)	35.1 (≈ 83.6 µM)	49.2 (≈ 117 µM)	6	–	Nc1ncnc2c1ncn2[C@@H]1O[C@H](COC(=O)Cc2cccc(Cl)c2)[C@@H](O)[C@H]1O
> 100	26.1 (≈ 64.7 µM)	> 100	7.7	–	Nc1ncnc2c1ncn2[C@@H]1O[C@H](COC(=O)Cc2ccc(F)cc2)[C@@H](O)[C@H]1O
88.9 (≈ 191 µM)	19.3 (≈ 41.6 µM)	42.2 (≈ 90.9 µM)	5.2	–	Nc1ncnc2c1ncn2[C@@H]1O[C@H](COC(=O)Cc2ccc(Br)cc2)[C@@H](O)[C@H]1O
9.8 (≈ 24.4 µM)	25.9 (≈ 64.5 µM)	44.3 (≈ 110 µM)	23	–	Nc1ncnc2c1ncn2[C@@H]1O[C@H](COC(=O)Cc2ccc(O)cc2)[C@@H](O)[C@H]1O
15.9 (≈ 39.6 µM)	26 (≈ 64.8 µM)	37.8 (≈ 94.2 µM)	44	–	Nc1ncnc2c1ncn2[C@@H]1O[C@H](COC(=O)Cc2ccccc2O)[C@@H](O)[C@H]1O
16.4 (≈ 41.1 µM)	11.8 (≈ 29.5 µM)	47.4 (≈ 119 µM)	15	–	Cc1ccc(CC(=O)OC[C@H]2O[C@@H](n3cnc4c(N)ncnc43)[C@H](O)[C@@H]2O)cc1
16.5 (≈ 37 µM)	10.2 (≈ 22.9 µM)	> 100	> 100	–	COc1ccc(CC(=O)OC[C@H]2O[C@@H](n3cnc4c(N)ncnc43)[C@H](O)[C@@H]2O)cc1OC
23.6 (≈ 58.5 µM)	35.8 (≈ 88.8 µM)	51.4 (≈ 127 µM)	40	–	Nc1ncnc2c1ncn2[C@@H]1O[C@H](COC(=O)Cc2ccccc2F)[C@@H](O)[C@H]1O
> 100	> 100	> 100	> 100	–	CCCCCCCCCC(=O)OC[C@H]1O[C@@H](n2cnc3c(N)ncnc32)[C@H](O)[C@@H]1O
28.1 (≈ 69.2 µM)	19.3 (≈ 47.6 µM)	> 100	43	–	Nc1ncnc2c1ncn2[C@@H]1O[C@H](COC(=O)c2ccc(Cl)cc2)[C@@H](O)[C@H]1O
11.3 (≈ 27.8 µM)	8.7 (≈ 21.4 µM)	9.4 (≈ 23.2 µM)	28	–	Nc1ncnc2c1ncn2[C@@H]1O[C@H](COC(=O)c2cccc(Cl)c2)[C@@H](O)[C@H]1O
5.3 (≈ 13.6 µM)	3.5 (≈ 8.99 µM)	20.4 (≈ 52.4 µM)	11	–	Nc1ncnc2c1ncn2[C@@H]1O[C@H](COC(=O)c2cccc(F)c2)[C@@H](O)[C@H]1O
0.67 (≈ 2.02 µM)	0.1 (≈ 0.302 µM)	–	–	–	O=C(O)c1cn(C2CC2)c2cc(N3CCNCC3)c(F)cc2c1=O [CIPROFLOXACIN]

Further lines, the compound ahead of its results:

Compound	MIC50 (Escherichia coli) [µg/mL]	MIC50 (Pseudomonas aeruginosa) [µg/mL]	MIC50 (Staphylococcus aureus) [µg/mL]	IC50 [1] [µM]	IC50 [2] [µM]
CC1(C)O[C@@H]2[C@H](O1)[C@@H](COC(=O)Cc1ccc(Br)cc1)O[C@H]2n1cnc2c(N)ncnc21	> 100	21.2 (≈ 42 µM)	> 100	5.6	–
CC1(C)O[C@@H]2[C@H](O1)[C@@H](COC(=O)Cc1ccc(Cl)cc1)O[C@H]2n1cnc2c(N)ncnc21	15.2 (≈ 33.1 µM)	30.6 (≈ 66.5 µM)	7.2 (≈ 15.7 µM)	8.4	–
CC1(C)O[C@@H]2[C@H](O1)[C@@H](COC(=O)Cc1cccc(F)c1)O[C@H]2n1cnc2c(N)ncnc21	60.3 (≈ 136 µM)	12.9 (≈ 29.1 µM)	> 100	1.1	–
CC1(C)O[C@@H]2[C@H](O1)[C@@H](COC(=O)Cc1ccc(O)cc1)O[C@H]2n1cnc2c(N)ncnc21	44.6 (≈ 101 µM)	17.4 (≈ 39.4 µM)	> 100	19	–
CC1(C)O[C@@H]2[C@H](O1)[C@@H](COC(=O)Cc1ccccc1O)O[C@H]2n1cnc2c(N)ncnc21	37.2 (≈ 84.3 µM)	23 (≈ 52.1 µM)	> 100	55	–
CC1(C)O[C@@H]2[C@H](O1)[C@@H](COC(=O)Cc1ccc(Cl)c(Cl)c1)O[C@H]2n1cnc2c(N)ncnc21	34 (≈ 68.8 µM)	19.3 (≈ 39 µM)	40.2 (≈ 81.3 µM)	> 100	–
COc1ccc(CC(=O)OC[C@H]2O[C@@H](n3cnc4c(N)ncnc43)[C@@H]3OC(C)(C)O[C@@H]32)cc1OC	47.3 (≈ 97.4 µM)	30.1 (≈ 62 µM)	> 100	> 100	–
CC1(C)O[C@@H]2[C@H](O1)[C@@H](COC(=O)Cc1ccccc1Cl)O[C@H]2n1cnc2c(N)ncnc21	29 (≈ 63.1 µM)	28 (≈ 60.9 µM)	> 100	47	–
Nc1ncnc2c1ncn2[C@@H]1O[C@H](COC(=O)Cc2cccc(Br)c2)[C@@H](O)[C@H]1O	38.1 (≈ 82.1 µM)	27.4 (≈ 59 µM)	> 100	3.3	–
Nc1ncnc2c1ncn2[C@@H]1O[C@H](COC(=O)Cc2ccc(Cl)cc2)[C@@H](O)[C@H]1O	7.7 (≈ 18.3 µM)	19.9 (≈ 47.4 µM)	13.8 (≈ 32.9 µM)	8.1	–
Nc1ncnc2c1ncn2[C@@H]1O[C@H](COC(=O)Cc2cccc(F)c2)[C@@H](O)[C@H]1O	1.3 (≈ 3.22 µM)	0.08 (≈ 0.198 µM)	9.2 (≈ 22.8 µM)	0.8	–
Nc1ncnc2c1ncn2[C@@H]1O[C@H](COC(=O)Cc2cccc(O)c2)[C@@H](O)[C@H]1O	37 (≈ 92.2 µM)	27.3 (≈ 68 µM)	> 100	9.3	–
Nc1ncnc2c1ncn2[C@@H]1O[C@H](COC(=O)Cc2ccc(Cl)c(Cl)c2)[C@@H](O)[C@H]1O	19.4 (≈ 42.7 µM)	21.4 (≈ 47.1 µM)	48.5 (≈ 107 µM)	97	–
Nc1ncnc2c1ncn2[C@@H]1O[C@H](COC(=O)Cc2ccccc2Cl)[C@@H](O)[C@H]1O	7.4 (≈ 17.6 µM)	26.7 (≈ 63.6 µM)	> 100	47	–
CCCC(=O)OC[C@H]1O[C@@H](n2cnc3c(N)ncnc32)[C@H](O)[C@@H]1O	> 100	87.3 (≈ 259 µM)	> 100	65	–
CCCCCCCC(=O)OC[C@H]1O[C@@H](n2cnc3c(N)ncnc32)[C@H](O)[C@@H]1O	> 100	> 100	> 100	93	–
Nc1ncnc2c1ncn2[C@@H]1O[C@H](COC(=O)c2ccc(F)cc2)[C@@H](O)[C@H]1O	24.8 (≈ 63.7 µM)	11.2 (≈ 28.8 µM)	> 100	51	–
Nc1ncnc2c1ncn2[C@@H]1O[C@H](COC(=O)c2ccc(Br)cc2)[C@@H](O)[C@H]1O	10.1 (≈ 22.4 µM)	22.7 (≈ 50.4 µM)	> 100	62	–
CC1(C)S[C@@H]2[C@H](NC(=O)Cc3ccccc3)C(=O)N2[C@H]1C(=O)O [PENICILLIN G SODIUM]	–	–	0.54	–	–
